From ChEMBL document CHEMBL4028890, “A Positive Allosteric Modulator of the Serotonin 5-HT2C Receptor for Obesity” (J Med Chem, 2017) come the findings set out here.

The source made the active and inactive calls. The calls are words filed in the database; no cut-off is given here.

In the first assay the test system is Rattus norvegicus. The assay can be described thus: Antiobesity activity in Wistar rat assessed as reduction in food intake at 2 mg/kg, ip after 4 hrs. Format: functional, organism-based. A digest of the protocol: (§1)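 Male Wistar rats, 200−250 g, aged 10−12 weeks, food-deprived 16 h before refeeding. Compound given ip in sterile saline; food and water intake measured at 30, 60, 120 and 240 min after food presentation. Where used, antagonist (3 mg/kg, ip) or other pretreatments were injected 30 min before the compound. Mean ± SEM, at least eight rats per group.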
Turning to `O=C1Nc2cc(Cl)c(Cl)cc2N2CCNC[C@H]12`, the result was inactive.

A further assay has as its system Rattus norvegicus. In words: Antiobesity activity in Wistar rat assessed as reduction in food intake at 2 mg/kg, ip after 4 hrs in presence of 5-HT2C antagonist SB-242084. The assay is classed as functional, organism-based. In short, it runs like this: as §1
Turning to `O=C1Nc2cc(Cl)c(Cl)cc2N2CCNC[C@H]12`, the outcome was inactive.

For another assay, the system named is Rattus norvegicus. The assay can be described thus: Antiobesity activity in Wistar rat assessed as reduction in food intake at 2 mg/kg, ip measured up to 4 hrs. The assay is classed as functional, organism-based. In short, it runs like this:
as §1
As for `O=C1Nc2cc(Cl)c(Cl)cc2N2CCNC[C@H]12`, the outcome was Active.

For the next assay, the target named is T1, 5-hydroxytryptamine receptor 2C (Homo sapiens) (UniProt P28335).
T1 sequence (whole entry): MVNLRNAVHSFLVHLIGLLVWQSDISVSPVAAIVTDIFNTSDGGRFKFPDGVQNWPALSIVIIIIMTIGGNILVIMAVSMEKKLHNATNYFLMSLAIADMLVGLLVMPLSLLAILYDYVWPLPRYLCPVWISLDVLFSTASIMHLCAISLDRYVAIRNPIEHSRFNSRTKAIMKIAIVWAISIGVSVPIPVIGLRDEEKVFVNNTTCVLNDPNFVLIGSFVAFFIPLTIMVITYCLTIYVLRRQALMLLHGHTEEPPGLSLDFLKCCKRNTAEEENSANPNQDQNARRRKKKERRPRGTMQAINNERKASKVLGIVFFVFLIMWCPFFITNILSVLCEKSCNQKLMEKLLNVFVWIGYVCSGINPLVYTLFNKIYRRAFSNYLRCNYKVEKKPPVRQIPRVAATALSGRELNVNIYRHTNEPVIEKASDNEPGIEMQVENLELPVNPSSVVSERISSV
In words: Positive allosteric modulation of human 5-HT2C receptor expressed in human HeLa-K1 cells assessed as potentiation of 5-HT-induced inositol monophosphate release at 10 uM after 20 mins by HTRF assay relative to control. Format: functional, cell-based. In short, it runs like this:
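IP-One HTRF assay in CHO-K1 cells (human 5-HT2A, 5-HT2B) or HeLa-K1 cells (human 5-HT2C), seeded and grown 24 h at 37 °C. Test compound and/or 5-HT added in stimulation buffer, then 20 min at 37 °C before IP1 read-out. Data normalized to 5-HT maximal effect and fitted by nonlinear regression. Triplicates, mean ± SD.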
Consider `c1ccc(Cn2cc(CNc3cccnc3)c3ccccc32)nc1`, for which the Activity was found to be 0%.
The same measure, in the same setting: under `N#Cc1cccc(Cn2cc(CNc3cccnc3)c3ccccc32)c1` stands 22%; under `Fc1ccc(Cn2cc(CNc3cccnc3)c3ccccc32)cc1`, 9%.
For `FC(F)(F)c1ccc(Cn2cc(CNc3cccnc3)c3ccccc32)cc1`, the Activity was determined as 8%.
Still for that read-out and setting: under `Brc1cccc(Cn2cc(CNc3cccnc3)c3ccccc32)c1` stands 7%.
The same measure, in the same setting: under `c1ccc(Cn2cc(CNc3ncccn3)c3ccccc32)cc1` stands 0%; under `Fc1ccccc1Cn1cc(CNc2cccnc2)c2ccccc21`, 6%; under `Cc1ccncc1NCc1cn(Cc2ccccc2)c2ccccc12`, 21%.
As for `Fc1cccc(Cn2cc(CNc3cccnc3)c3ccccc32)c1`, the Activity came out at 22%.
For the molecule `Cc1ccc(Cn2cc(CNc3cccnc3)c3ccccc32)cc1`, the Activity was found to be 24%.
Consider `c1ccc(Cn2cc(CNc3cccnn3)c3ccccc32)cc1`, for which the Activity was 9%.
As to `Clc1ccc(Cn2cc(CNc3cccnc3)c3ccccc32)cc1`, the Activity came out at 13%.
Regarding `Fc1cc(Cl)ccc1Cn1cc(CNc2cccnc2)c2ccccc21`, the Activity amounted to 9%.
Still for that read-out and setting: under `c1ccc(Cn2cc(CNc3cncnc3)c3ccccc32)cc1` stands 20%; under `c1ccc(Cn2cc(CNc3ccccn3)c3ccccc32)cc1`, 25%.
The same measure, in the same setting: with `Clc1cccc(Cn2cc(CNc3cccnc3)c3ccccc32)c1` the figure was 26%; with `Cc1ncccc1NCc1cn(Cc2ccccc2)c2ccccc12`, 0%; with `Fc1ccc(Cn2cc(CNc3cccnc3)c3ccccc32)c(F)c1`, 9%.
For `Cc1cccc(Cn2cc(CNc3cccnc3)c3ccccc32)c1`, the Activity stood at 27%.
Same read-out and setting: under `COc1ccc(Cn2cc(CNc3cccnc3)c3ccccc32)cc1` stands 6%.
For the molecule `Clc1ccccc1Cn1cc(CNc2cccnc2)c2ccccc21`, the Activity was found to be 7%.
`Brc1ccc(Cn2cc(CNc3cccnc3)c3ccccc32)cc1`: the Activity was 6%.
As to `Brc1ccccc1Cn1cc(CNc2cccnc2)c2ccccc21`, the Activity amounted to 0%.
In the case of `c1cncc(Cn2cc(CNc3cccnc3)c3ccccc32)c1`, the Activity is 25%.
On to `c1ccc(Cn2cc(CNc3ccnnc3)c3ccccc32)cc1`, for which the Activity is 0%.
Regarding `N#Cc1ccccc1Cn1cc(CNc2cccnc2)c2ccccc21`, the Activity was found to be 7%.
Regarding `COc1cccc(Cn2cc(CNc3cccnc3)c3ccccc32)c1`, the Activity was 0%.
On to `c1cncc(NCc2cn(CC3CC3)c3ccccc23)c1`, for which the Activity came to 0%.
Take `FC(F)(F)c1cccc(Cn2cc(CNc3cccnc3)c3ccccc32)c1`: the Activity is 0%.
With `c1ccc(Cn2cc(CNc3cnccn3)c3ccccc32)cc1`, the Activity is 0%.
With `Cc1ccccc1Cn1cc(CNc2cccnc2)c2ccccc21`, the Activity is 7%.
Regarding `FC(F)(F)c1ccccc1Cn1cc(CNc2cccnc2)c2ccccc21`, the Activity is 9%.
Turning to `COc1ccccc1Cn1cc(CNc2cccnc2)c2ccccc21`, the Activity came out at 0%.
The same measure, in the same setting: under `c1cncc(NCc2cn(Cc3ccncc3)c3ccccc23)c1` stands 9%; under `N#Cc1ccc(Cn2cc(CNc3cccnc3)c3ccccc32)cc1`, 7%.
Turning to `c1ccc(Cn2cc(CNc3ccncn3)c3ccccc32)cc1`, the Activity was 0%.
